# Rows were chosen to be rich in hits. Some 2.4% of all compounds tested hit in one or more screens of this group.
# rRNA inh HTS: inhibits bacterial ribosomal RNA function over humanized ribosomes; E. coli WT GFP vs humanized-ribosome RFP mutants, fluorescence, 24 h; hits give low values; DMSO median 0, no signal -100; GFP signal change (wild-type ribosome), % (concentration not given with the values); actives 1.6% (n = 350,000); AID 720706;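 active = significant combined selectivity score with lowered wild-type GFP, culture density cut under 30%, mutant RFP and density less affected; inactive = any of these conditions unmet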
# CASP6 VEID inh: blocks human caspase-6 cleavage activity; P55212; purified caspase-6, Z-VEID-R110 cleavage fluorescence; inhibition, % at 12.5 µM; actives 0.53% (n = 350,000); AID 686996;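 active = mean inhibition across replicates at least about 35%, with every replicate also reaching that limit, limit read from the data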;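 note: 0% = median of neutral control wells and 100% = no fluorescence left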
# Target sequence (P55212 24-179 limits assumed): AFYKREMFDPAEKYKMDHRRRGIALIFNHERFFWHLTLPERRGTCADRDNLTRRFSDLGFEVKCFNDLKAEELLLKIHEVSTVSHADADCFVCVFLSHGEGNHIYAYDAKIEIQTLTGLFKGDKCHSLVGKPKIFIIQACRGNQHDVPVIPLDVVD
# Target sequence (P55212 194-293 limits assumed): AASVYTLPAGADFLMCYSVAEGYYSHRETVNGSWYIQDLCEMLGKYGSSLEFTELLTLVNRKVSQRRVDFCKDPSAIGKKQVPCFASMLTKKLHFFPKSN
# ERAP1 inh: ERAP1 (human) enzyme inhibition | recombinant ERAP1, Leu-AMC fluorescence, 60 min | inhibition, % at 10.7 µM | actives 0.15% (n = 340,000) | AID 652197;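 active = mean replicate inhibition of at least 30%, or all replicates individually reaching that 30% level; inactive = mean below 30% and not every replicate reaching it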;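 note: 0% = neutral control wells and 100% = L-leucinethiol positive control wells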
# S100A4 MyoIIA: inhibitors of human S100A4 binding to myosin IIA peptide; AID 652163; S100A4/TAMRA-MyoIIA peptide fluorescence polarization; P26447; actives 0.14% (n = 360,000); inhibition, % at 10.7 µM;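 active = mean inhibition of at least 70% across replicates, with every replicate also reaching that level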
# Target sequence (P26447 whole entry, looked up): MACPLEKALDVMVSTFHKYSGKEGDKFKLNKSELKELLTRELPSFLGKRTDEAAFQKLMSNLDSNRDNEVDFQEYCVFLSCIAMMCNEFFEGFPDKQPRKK
#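 incubation = readout 5 min after mixing, signal stable up to 60 min | system = S100A4 monomer protein | buffer or medium = HEPES pH 7.2 with CaCl2, KCl, NaCl, DTT, Triton | benchmarks = neutral control DMSO, positive control TFP | also added = fluorescent myosin IIA peptide, 5 nM | compound dosing = one concentration per compound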
# PGC1a acetyl inh: PGC1a acetylation modulation, inhibitor mode | U2OS PGC1a acetylation, AlphaScreen anti-acetyl-lysine; with virally co-expressed GCN5 acetyltransferase | inhibition, % at 15.6 µM | actives 0.17% (n = 350,000) | AID 651687;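 active = every replicate shows inhibition of at least 40%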;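 note: 0% = neutral control wells and 100% = positive control wells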
# ARNT-TACC3 inh: disruptors of human ARNT/TACC3 interaction. AID 623870. Q9Y6A5. AlphaScreen His-ARNT PAS-B/GST-TACC3 binding, luminescence; TACC3 fragment carries E629A point mutation. inhibition, % at 9.99 µM. actives 0.66% (n = 390,000);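 active = mean inhibition of replicates at least 50% and at least half of replicates each reaching 50%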;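 note: 0% = complete ARNT plus TACC3 wells and 100% = ARNT alone without TACC3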
# Active calls of the source: *; . = no result shown.
SMILES,rRNA inh HTS,CASP6 VEID inh,ERAP1 inh,S100A4 MyoIIA,PGC1a acetyl inh,ARNT-TACC3 inh
CC=Cc1ccc2n(c1=O)C[C@H]1[C@H](CO)[C@@H](C(=O)NCC3CC3)N(C(C)=O)[C@@H]21 (mixture of isomers),4,1,1,-2,-1,.
CCCC/C(O)=C1\C(=O)CCCC1=NCCc1c(C)[nH]c2ccccc12,-23*,1,-1,4,-9,34
C[C@@H]1CN([C@@H](C)CO)S(=O)(=O)c2ccc(/C=C/c3ccccc3)cc2O[C@@H]1CN(C)C(=O)C1CC1,-2,0,0,-6,-3,12
COc1ccc(CCNC(=O)Nc2nc(C(N)Cc3ccccc3)cs2)cc1OC (stereo not drawn),-8,8,4,-6,-3,.
CCOc1ccc(/C=C2\SC(=S)N(CCC(=O)O)C2=O)cc1,-27*,2,5,-4,8,16
CC(C)CN(C(=O)COC(=O)c1ccc([N+](=O)[O-])s1)c1c(N)n(Cc2ccccc2)c(=O)[nH]c1=O,7,82*,-1,2,-5,-1
O=C(CNC(=O)c1cccs1)N/N=C/c1ccc(O)cc1O,12,-2,1,-2,-9,70*
C[C@H]1CN([C@@H](C)CO)S(=O)(=O)c2ccc(C3=CCCC3)cc2O[C@H]1CN(C)Cc1ccncc1,-6,2,2,-7,-11,6
COc1cc(C2C3=C(CC(C)(C)CC3=O)NC3=C2C(=O)c2ccccc23)ccc1O (stereo not drawn),-31*,-1,2,2,-2,7
CSC1=NS(=O)(=O)c2c(C)nn(C)c2S1,15,1,87*,-6,3,-6
Cc1nn(-c2ccccc2)c(N)c1N=Nc1cccnc1,-22*,-7,0,6,.,9
Cc1ccc(S(=O)(=O)N[C@@H]2CC[C@H](CC(=O)NCCN3CCCCC3)O[C@H]2CO)cc1,2,-9,2,-12,2,.
C[C@@H](NC(=O)C[C@H]1CC[C@H](NC(=O)CN2CCOCC2)[C@H](CO)O1)c1ccccc1,-2,1,-2,3,-1,0
Cc1ccc(S(=O)(=O)OCCC2=CC(=O)CCN2Cc2ccccc2)cc1,-18,0,5,3,63*,-4
COc1ccc(OCCN2CCC(C(=O)NC(c3ccccn3)c3ccccc3OC)CC2)cc1 (stereo not drawn),11,49*,0,6,-6,.
Cc1csc(NC(=O)CSc2nncn2C)n1,.,.,.,.,3,-7
O=C(O)c1ccc(N=N/C(=N\Nc2ccc(C(=O)O)cc2)c2ccccc2)cc1,15,2,7,1,3,.
COc1ccc2c3c([nH]c2c1)[C@H](CO)N(Cc1nccs1)CC31CCN(C(=O)C2CCOCC2)CC1,1,-3,-11,15,1,.
C[C@@H]1CN([C@H](C)CO)C(=O)c2ccccc2-c2ccccc2CO[C@@H]1CN(C)C(=O)Nc1ccnc(N2CCOCC2)c1,-1,-2,-2,-3,1,5
COc1cc(/C=N/Nc2nc(=O)[nH]nc2C)cc([N+](=O)[O-])c1O,-5,3,7,0,-4,76*
Cc1nc2ccccc2n1CC(=O)c1ccccc1,-12,-3,-2,-4,7,-10
C[C@H](CO)N1C[C@H](C)[C@H](CN(C)S(=O)(=O)c2ccc(Cl)cc2)Oc2ccc(NC(=O)CCCCCC(=O)Nc3ccccc3N)cc2CC1=O,1,.,.,.,-4,.
CCOc1ccc(-c2c[n+]3c(n2-c2ccccc2)CCCCC3)cc1,-39*,-3,-2,2,.,0
O=C1C=C(O)c2c(O)cc(O)c(O)c2C1=O,.,71*,14,-1,6,19
CN(C)CC(=O)N1[C@@H]2Cn3c(ccc(-c4cccnc4)c3=O)[C@H]1[C@@H](C(=O)NC1CCCC1)[C@@H]2CO,2,1,-6,-22,.,.
SMILES,rRNA inh HTS,CASP6 VEID inh,ERAP1 inh,S100A4 MyoIIA,PGC1a acetyl inh,ARNT-TACC3 inh
O=C(C[C@@H]1CC[C@H]2[C@@H](COC[C@@H](O)CN2C(=O)c2cnccn2)O1)NCc1ccccc1,6,1,1,2,-8,1
CC(=O)Nc1ccc(NC(=O)CSc2nnc(-c3ccco3)o2)cc1,8,-2,-4,-1,-5,-17
O=C(CC(=O)c1cc(Cl)ccc1O)c1ccccc1,-27*,1,5,-1,-9,2
O=C(/C=C/Nc1ccc(Nc2ccccc2)cc1)c1cccs1,-23*,0,-2,-5,-13,-5
CCOc1ccc(OCCN(C)Cc2ccccc2)cc1,.,.,.,.,-2,-6
CCOC(=O)N1CCN(C(=O)COc2cccc3c2CCN(Cc2cccc(C)c2)C3=O)CC1,-25*,1,-3,8,.,5
CCCOc1ccc(/C=C/C(=O)O)cc1OC,5,1,2,-6,62*,-6
Cc1ccc(S(=O)(=O)N[C@H]2CC[C@H](CC(=O)NCCc3ccncc3)O[C@@H]2CO)cc1,6,0,0,3,1,.
COC(=O)[C@@H](NS(=O)(=O)c1cc(Br)ccc1Br)C(C)C,-26*,-3,.,-3,5,.
CCOc1cc(/C=C(/NC(C)=O)C(=O)O)cc(Cl)c1OCc1cccc(Br)c1,-7,39*,.,7,12,-1
Cc1ccc2nc(CSc3nnc4ccccn34)cc(=O)n2c1,4,3,-1,2,5,-4
CN(CC(=O)Nc1ccccc1C(F)(F)F)Cc1c(O)ccc2ccccc12,-27*,1,3,-3,7,0
COc1ccc(CC(=O)O/N=C(\N)c2ccc(Br)cc2)cc1OC,-17,-3,-7,-1,-12,-19
CCn1c(SCC(=O)OCc2ccccc2)nnc1-c1ccco1,3,57*,0,0,-8,-4
Cc1noc(C)c1S(=O)(=O)N(C)C[C@H]1Oc2ccc(N(C)C)cc2CC(=O)N([C@H](C)CO)C[C@H]1C,-1,.,.,129*,6,20
O=[N+]([O-])c1ccc(NCCN2CCOCC2)c([N+](=O)[O-])c1,-1,42*,5,6,.,-5
O=C(CN1C(=O)NC(Cc2ccccc2)C1=O)Nc1ccc(F)c(Cl)c1 (stereo not drawn),-28*,-3,1,-14,2,1
Cc1ccc(S(=O)(=O)N(C)C[C@@H]2Oc3ccc(NC(=O)Nc4ccc(F)cc4)cc3CC(=O)N([C@@H](C)CO)C[C@H]2C)cc1,-4,0,-2,-12,8,-2
CC(=O)c1ccc(-c2ccc(C(=O)NCC(c3ccc(F)cc3)N3CCOCC3)o2)cc1 (stereo not drawn),-14,4,5,0,-9,0
CCC/C(O)=C1\C(=O)CCCC1=NCCc1c(C)[nH]c2ccc(C)cc12,3,4,-2,2,-7,-4

# High-throughput results from PubChem.
